SMILES strings stand for the structures. pIC50: −log10 of the molar value. Converted amounts (≈) assume the structure as drawn.

Data set [1] can be described thus: Water solubility of compound by HPLC analysis. In kind it is physicochemical. In a few lines:
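Compound stocks at 5 mg/mL in DCM/MeOH were diluted in MeOH to 125–2000 µg/mL (500–5000 µg/mL for the salt form) and run on C18 HPLC with detection at 360 nm for calibration. A 10 µL injection of supersaturated aqueous solution, diluted if needed, was then analysed. Solubility was calculated from the linear regression.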

Data set [2] has as its target T1, Cytochrome P450 1A2 (Homo sapiens, UniProt P05177).
T1 sequence (P05177 whole entry): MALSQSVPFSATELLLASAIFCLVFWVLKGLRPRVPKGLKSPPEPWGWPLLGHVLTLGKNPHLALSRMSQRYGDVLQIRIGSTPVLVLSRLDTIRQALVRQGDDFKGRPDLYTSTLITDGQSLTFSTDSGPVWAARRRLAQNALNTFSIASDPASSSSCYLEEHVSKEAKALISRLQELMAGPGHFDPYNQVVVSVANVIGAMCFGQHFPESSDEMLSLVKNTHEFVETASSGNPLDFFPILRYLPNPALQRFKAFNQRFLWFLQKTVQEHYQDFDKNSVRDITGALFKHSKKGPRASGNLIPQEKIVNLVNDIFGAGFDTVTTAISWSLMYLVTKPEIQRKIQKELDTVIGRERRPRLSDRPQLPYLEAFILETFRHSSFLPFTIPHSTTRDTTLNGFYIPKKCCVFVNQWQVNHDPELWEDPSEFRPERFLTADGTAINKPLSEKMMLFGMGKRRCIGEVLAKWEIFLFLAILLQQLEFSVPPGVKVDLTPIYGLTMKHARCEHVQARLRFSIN
The experiment in a line: Inhibition of recombinant human CYP1A2 using 7-ethoxyresorufin as substrate after 50 mins in presence of NADP+ by EROD assay. In kind it is ADME. In a few lines:
(§1)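 Recombinant human CYP1 Supersomes co-expressing P450 reductase; 20 fmol CYP1B1, 10 fmol CYP1A1 or 60 fmol CYP1A2 per well. Incubated at 37 °C (1B1 35 min, 1A1 15 min, 1A2 50 min).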

The species named for data set [3] is Homo sapiens. Briefly: Selectivity index, ratio of IC50 for recombinant human CYP1A2 to IC50 for recombinant human CYP1B1.
The species named for data set [4] is Homo sapiens. Briefly: Selectivity index, ratio of IC50 for recombinant human CYP1A1 to IC50 for recombinant human CYP1B1.
For data set [5], the target named is T2, Cytochrome P450 1B1 (Homo sapiens, UniProt Q16678).
T2 sequence (Q16678 whole entry): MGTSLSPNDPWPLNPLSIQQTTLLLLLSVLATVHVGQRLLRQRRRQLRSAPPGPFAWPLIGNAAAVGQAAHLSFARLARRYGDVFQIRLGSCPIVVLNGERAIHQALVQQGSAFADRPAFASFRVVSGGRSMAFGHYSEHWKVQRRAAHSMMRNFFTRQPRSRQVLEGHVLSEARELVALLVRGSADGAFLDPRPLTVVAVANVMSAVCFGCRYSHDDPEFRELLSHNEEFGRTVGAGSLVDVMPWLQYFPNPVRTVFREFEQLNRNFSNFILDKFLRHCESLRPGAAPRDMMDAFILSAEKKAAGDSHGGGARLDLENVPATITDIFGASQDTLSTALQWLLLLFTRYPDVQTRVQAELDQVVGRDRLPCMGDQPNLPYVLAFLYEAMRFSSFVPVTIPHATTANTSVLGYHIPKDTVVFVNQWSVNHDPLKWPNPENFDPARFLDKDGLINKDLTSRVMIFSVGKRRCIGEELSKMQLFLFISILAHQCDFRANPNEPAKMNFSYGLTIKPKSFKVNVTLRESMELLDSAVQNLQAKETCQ
The experiment in a line: Inhibition of recombinant human CYP1B1 using 7-ethoxyresorufin as substrate after 35 mins in presence of NADP+ by EROD assay. A digest of the protocol:
as §1

Data set [6] concerns the target T3, Cytochrome P450 1A1 (Homo sapiens, UniProt P04798).
T3 sequence (P04798 whole entry): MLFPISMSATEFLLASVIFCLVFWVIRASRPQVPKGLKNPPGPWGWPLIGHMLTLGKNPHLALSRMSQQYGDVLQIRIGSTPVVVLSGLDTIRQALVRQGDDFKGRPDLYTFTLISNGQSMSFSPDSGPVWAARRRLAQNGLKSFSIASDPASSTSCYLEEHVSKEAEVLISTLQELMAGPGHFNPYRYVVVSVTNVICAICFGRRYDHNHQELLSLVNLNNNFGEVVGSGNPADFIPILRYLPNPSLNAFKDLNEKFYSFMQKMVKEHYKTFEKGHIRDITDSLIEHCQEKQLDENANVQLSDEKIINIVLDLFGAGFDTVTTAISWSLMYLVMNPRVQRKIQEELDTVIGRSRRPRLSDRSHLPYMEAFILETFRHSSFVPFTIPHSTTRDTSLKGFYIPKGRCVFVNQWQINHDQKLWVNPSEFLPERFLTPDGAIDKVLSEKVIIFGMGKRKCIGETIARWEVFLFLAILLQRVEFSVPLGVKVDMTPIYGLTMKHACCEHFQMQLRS
Briefly: Inhibition of recombinant human CYP1A1 using 7-ethoxyresorufin as substrate after 15 mins in presence of NADP+ by EROD assay. The format is ADME. In a few lines:
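Recombinant human CYP1 Supersomes co-expressing P450 reductase; 20 fmol CYP1B1, 10 fmol CYP1A1 or 60 fmol CYP1A2 per well. Incubated at 37 °C (1B1 35 min, 1A1 15 min, 1A2 50 min). Stopped with cold methanol; fluorescence read at 544/590 nm; triplicates.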

For data set [7], the target named is T2, Cytochrome P450 1B1. Briefly: Potency index, ratio of IC50 of ANF to IC50 of compound for inhibition of human recombinant CYP1B1. As to conditions: read-out: Ratio IC50.

As to `O=c1cc(-c2ccccc2)oc2c1ccc1ccccc12` [ALPHA-NAPHTHOFLAVONE], in data set [1], the solubility (in general, how much of the substance goes into solution per volume) was under 5 µg/mL.
`COc1ccc(OC)c2c1c(OC)cc1c(=O)cc(-c3cncc(F)c3)oc12`: the pIC50 (as a rule, the negative decadic logarithm of the IC50, by convention in mol/L) is 6.85 in data set [2], 9.01 in data set [5] and 7.75 in data set [6]. Also, the Ratio IC50 came to 144 in data set [3] and 18.1 in data set [4]. The selectivity ratio in data set [7] worked out at 5.
Turning to `COc1ccc(OC)c2c1c(OC)cc1c(=O)cc(-c3ccc(N)nc3)oc12`, the negative-log IC50 (pIC50) in data set [2] was 6.97; in data set [5] it was 9.01; in data set [6], 7.51. Besides, the Ratio IC50 turned out to be 110 in data set [3] and 31.4 in data set [4]. The solubility in data set [1] amounted to 311 µg/mL (≈ 822 µM).
As to `COc1ccc(OC)c2c1c(OC)cc1c(=O)cc(-c3ccc(F)cn3)oc12`, the pIC50 was under 6.00 in data set [2], 10.15 in data set [5] and 7.77 in data set [6]. Besides, the Ratio IC50 was over 14300 in data set [3] and 240 in data set [4]. The same compound registered a solubility in data set [1] of under 5 µg/mL. In data set [7], the selectivity ratio was determined as 84.
As for `COc1ccc(OC)c2c1c(OC)cc1c(=O)cc(-c3cncc(N)c3)oc12`, the values for the pIC50 in data set [2], in data set [5] and in data set [6] were 6.20, 7.64 and 7.73, respectively. Moreover, the Ratio IC50 in data set [3] came to 27.4; in data set [4] it was 0.8.
In the same order, the values of `COc1ccc(OC)c2c1c(OC)cc1c(=O)cc(-c3cc4ccccc4o3)oc12` are under 6.00, 9.06, 8.00, over 1150 and 11.6.
For `COc1ccc(OC)c2c1c(OC)cc1c(=O)cc(-c3ccc4ncccc4c3)oc12` the same measures were under 6.00, 8.74, 7.68, over 556 and 11.6.
In the same order, the values of `COc1ccc(OC)c2c1c(OC)cc1c(=O)cc(-c3cccc(Cl)n3)oc12` are 6.46, 9.52, 8.24, 1160 and 19.
Turning to `COc1ccc(OC)c2c1c(OC)cc1c(=O)cc(-c3cncc(O)c3)oc12`, the values for the negative-log IC50 (pIC50) in data set [2], in data set [5] and in data set [6] were under 6.00, 7.99 and 7.09, respectively. Also, the Ratio IC50 in data set [3] was over 97.1; in data set [4] it was 7.9.
In the same order, the values of `COc1ccc(OC)c2c1c(OC)cc1c(=O)cc(-c3ccco3)oc12` are 7.17, 8.92, 7.86, 56 and 11.5.
For `COc1ccc(OC)c2c1c(OC)cc1c(=O)cc(-c3cc(Cl)ccn3)oc12` the same measures were under 6.00, 9.08, 8.00, over 1190 and 11.8.
In the same order, the values of `COc1ccc(OC)c2c1c(OC)cc1c(=O)cc(-c3cscn3)oc12` are 7.53, 8.59, 8.51, 11.2 and 1.2.
On to `COc1ccc(OC)c2c1c(OC)cc1c(=O)cc(-c3c[nH]c4ncccc34)oc12`, for which the negative logarithm of the IC50 (pIC50) in data set [2] was under 6.00; in data set [5], 6.72; in data set [6] it was 7.62. Further, the Ratio IC50 was over 5.3 in data set [3] and 0.1 in data set [4].
For `COc1ccc(OC)c2c1c(OC)cc1c(=O)cc(-c3cccnc3N)oc12` the same measures were under 6.00, 6.76, 6.86, over 5.7 and 0.8.
On to `COc1ccc(OC)c2c1c(OC)cc1c(=O)cc(-c3cncc(Br)c3)oc12`, for which the values for the pIC50 in data set [2], in data set [5] and in data set [6] were 6.13, 8.96 and 8.10, respectively. Further, the results for the Ratio IC50 in data set [3] and in data set [4] were 674 and 7.3, respectively. In addition, the selectivity ratio in data set [7] is 5.
As to `COc1ccc(OC)c2c1c(OC)cc1c(=O)cc(-c3ccnc(Br)c3)oc12`, the results for the pIC50 in data set [2], in data set [5] and in data set [6] were under 6.00, 9.34 and 7.57, respectively. Also, the results for the Ratio IC50 in data set [3] and in data set [4] were over 2170 and 58.5, respectively.
Take `COc1ccc(OC)c2c1c(OC)cc1c(=O)cc(-c3cc(Cl)cc(N4CCN(C)CC4)c3)oc12`: the pIC50 is under 6.00 in data set [2], 6.28 in data set [5] and under 6.00 in data set [6]. Also, the Ratio IC50 in data set [3] and in data set [4] was over 1.9 in each case.
For `COc1ccc(OC)c2c1c(OC)cc1c(=O)cc(-c3cncc(C)c3)oc12`, the values for the negative-log IC50 (pIC50) in data set [2], in data set [5] and in data set [6] were 6.79, 8.89 and 8.16, respectively. The Ratio IC50 in data set [3] turned out to be 124; in data set [4], 5.3. Further, in data set [7], the selectivity ratio was 5.
Consider `COc1ccc(OC)c2c1c(OC)cc1c(=O)cc(-c3ccc(Cl)cn3)oc12`, for which the pIC50 in data set [2] is 6.68; in data set [5] it was 9.85; in data set [6] it was 8.80. Besides, the Ratio IC50 in data set [3] came to 1490; in data set [4], 11.4.
For `COc1ccc(OC)c2c1c(OC)cc1c(=O)cc(-c3ccnc(N)c3)oc12` the same measures were under 6.00, 7.69, 7.82, over 48.5 and 0.7.

The values are drawn from ChEMBL document CHEMBL4732065 (Eur J Med Chem, 2021).
